Reference: ChEMBL document CHEMBL4715748, “Synthesis and biological investigation of new equatorial (β) stereoisomers of 3-aminotropane arylamides with atypical antipsychotic profile” (Bioorg Med Chem, 2016)

Key:
[1] = molecular target: D(2) dopamine receptor (Rattus norvegicus, UniProt P61169); experiment: Displacement of [3H] Spiperone from rat striatum dopamine D2 receptor measured after 30 mins by liquid scintillation counter method
How it was run: (§1)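 Competition binding in rat brain tissue membranes against D2, 5-HT1A and 5-HT2A sites; Ki reported as mean ± S.E.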

[2] = molecular target: T1, 5-hydroxytryptamine receptor 1A (Rattus norvegicus, UniProt P19327); experiment: Displacement of [3H]-8-OH-DPAT from rat cerebral cortex 5HT1A receptor measured after 15 mins by liquid scintillation counter method
T1 sequence (P19327 whole entry): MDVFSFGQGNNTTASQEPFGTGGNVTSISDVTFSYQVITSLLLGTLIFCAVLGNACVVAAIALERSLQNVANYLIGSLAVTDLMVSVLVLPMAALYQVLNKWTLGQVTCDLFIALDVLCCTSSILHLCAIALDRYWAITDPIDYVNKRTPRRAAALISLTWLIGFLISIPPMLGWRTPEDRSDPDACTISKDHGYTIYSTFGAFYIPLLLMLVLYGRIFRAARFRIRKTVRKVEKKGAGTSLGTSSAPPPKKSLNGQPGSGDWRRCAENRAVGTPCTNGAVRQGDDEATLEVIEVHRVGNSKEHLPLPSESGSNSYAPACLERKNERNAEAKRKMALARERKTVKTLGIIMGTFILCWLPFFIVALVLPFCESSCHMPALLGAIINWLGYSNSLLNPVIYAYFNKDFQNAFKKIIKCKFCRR

[3] = molecular target: 5-hydroxytryptamine receptor 2A (Rattus norvegicus, UniProt P14842); experiment: Displacement of [3H]-ketanserin from rat cerebral cortex 5HT2A receptor measured after 20 mins by liquid scintillation counter method; how it was run: as §1
Sequence of 5-hydroxytryptamine receptor 2A (P14842 whole entry): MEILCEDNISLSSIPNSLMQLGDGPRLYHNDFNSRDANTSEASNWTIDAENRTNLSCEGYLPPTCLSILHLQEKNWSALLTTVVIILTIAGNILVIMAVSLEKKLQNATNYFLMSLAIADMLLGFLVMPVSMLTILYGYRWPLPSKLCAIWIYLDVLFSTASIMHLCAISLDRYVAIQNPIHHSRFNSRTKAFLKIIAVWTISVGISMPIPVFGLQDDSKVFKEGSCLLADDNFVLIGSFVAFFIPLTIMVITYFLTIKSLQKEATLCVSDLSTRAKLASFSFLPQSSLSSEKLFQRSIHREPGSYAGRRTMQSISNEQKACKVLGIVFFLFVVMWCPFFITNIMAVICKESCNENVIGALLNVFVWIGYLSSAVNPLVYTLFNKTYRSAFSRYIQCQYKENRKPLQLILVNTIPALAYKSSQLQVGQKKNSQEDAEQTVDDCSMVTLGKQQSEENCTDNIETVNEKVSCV

[4] = molecular target: Dopamine D2 receptor and Serotonin 2a receptor (D2 and 5HT2a) (Rattus norvegicus) (UniProt P61169+P14842); experiment: Ratio of pKi for displacement of [3H]-ketanserin from rat cerebral cortex 5HT2A receptor measured after 20 mins by liquid scintillation counter method to pKi for displacement of [3H] Spiperone from rat striatum dopamine D2 receptor measured after 30 mins by liquid scintillation counter method
Sequence of Dopamine D2 receptor and Serotonin 2a receptor (D2 and 5HT2a) (Rattus norvegicus) (P14842 whole entry, looked up): as the sequence (P14842 whole entry) above
Sequence of Dopamine D2 receptor and Serotonin 2a receptor (D2 and 5HT2a) (Rattus norvegicus) (P61169 whole entry, looked up): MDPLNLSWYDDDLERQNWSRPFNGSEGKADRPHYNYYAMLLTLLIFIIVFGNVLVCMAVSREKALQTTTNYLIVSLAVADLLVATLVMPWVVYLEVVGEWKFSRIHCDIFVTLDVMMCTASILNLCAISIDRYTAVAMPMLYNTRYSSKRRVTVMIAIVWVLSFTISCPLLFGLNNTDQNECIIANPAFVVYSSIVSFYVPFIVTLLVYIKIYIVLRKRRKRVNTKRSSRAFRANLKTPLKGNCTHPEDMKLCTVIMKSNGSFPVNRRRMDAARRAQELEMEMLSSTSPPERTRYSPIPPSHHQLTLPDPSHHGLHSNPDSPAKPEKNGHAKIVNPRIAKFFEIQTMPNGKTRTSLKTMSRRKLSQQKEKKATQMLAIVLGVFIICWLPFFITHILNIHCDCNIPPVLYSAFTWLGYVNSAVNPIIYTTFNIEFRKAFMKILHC
How it was run: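 Ratio of pKi values, 5-HT2A over D2, computed from competition radioligand binding in rat brain tissue.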

[5] = Effect on body temperature in Swiss Albino mouse assessed as rectal body temperature at 10 mg/kg, ip measured after 30 mins by thermometer (reference value: 0.16 to 0.33 degreeC); format: organism-based; conditions: in vivo, 0.5 h
[6] = Effect on body temperature in Swiss Albino mouse assessed as rectal body temperature at 20 mg/kg, ip measured after 30 mins by thermometer (reference value: 0.16 to 0.33 degreeC); format: ADME, organism-based; conditions: in vivo, 0.5 h
[7] = Effect on body temperature in Swiss Albino mouse assessed as rectal body temperature at 10 mg/kg, ip measured after 60 mins by thermometer (reference value: 0.33 to 0.61 degreeC); format: ADME, organism-based; conditions: in vivo, 1 h
[8] = Effect on body temperature in Swiss Albino mouse assessed as rectal body temperature at 20 mg/kg, ip measured after 60 mins by thermometer (reference value: 0.33 to 0.61 degreeC); format: ADME, organism-based; conditions: in vivo, 1 h
[9] = Effect on body temperature in Swiss Albino mouse assessed as rectal body temperature at 10 mg/kg, ip measured after 90 mins by thermometer (reference value: 0.18 to 0.63 degreeC); format: ADME, organism-based; conditions: in vivo, 1.5 h
[10] = Effect on body temperature in Swiss Albino mouse assessed as rectal body temperature at 20 mg/kg, ip measured after 90 mins by thermometer (reference value: 0.18 to 0.63 degreeC); format: ADME, organism-based; conditions: in vivo, 1.5 h
[11] = Effect on body temperature in Swiss Albino mouse assessed as rectal body temperature at 10 mg/kg, ip measured after 120 mins by thermometer (reference value: 0.15 to 1.11 degreeC); format: organism-based; conditions: in vivo, 2 h
[12] = Effect on body temperature in Swiss Albino mouse assessed as rectal body temperature at 20 mg/kg, ip measured after 120 mins by thermometer (reference value: 0.15 to 1.11 degreeC); format: ADME, organism-based; conditions: in vivo, 2 h
[13] = test system: Mus musculus; experiment: Effect on 8-OH-DPAT-induced hypothermia in Swiss albino mouse assessed as change in rectal body temperature at 10 mg/kg, ip pretreated with compound for 45 mins followed by 8-OH-DPAT challenge and measured after 15 min by thermometer (reference value: -1.82 to -1.66 degreeC); format: functional, organism-based; conditions: time 60.0 min
[14] = test system: Mus musculus; experiment: Effect on 8-OH-DPAT-induced hypothermia in Swiss albino mouse assessed as change in rectal body temperature at 20 mg/kg, ip pretreated with compound for 45 mins followed by 8-OH-DPAT challenge and measured after 15 min by thermometer (reference value: -1.82 to -1.66 degreeC); format: functional, organism-based; conditions: time 60.0 min
[15] = test system: Mus musculus; experiment: Effect on 8-OH-DPAT-induced hypothermia in Swiss albino mouse assessed as change in rectal body temperature at 10 mg/kg, ip pretreated with compound for 45 mins followed by 8-OH-DPAT challenge and measured after 30 min by thermometer (reference value: -1.36 to -1.12 degreeC); format: functional, organism-based; conditions: time 75.0 min
[16] = test system: Mus musculus; experiment: Effect on 8-OH-DPAT-induced hypothermia in Swiss albino mouse assessed as change in rectal body temperature at 20 mg/kg, ip pretreated with compound for 45 mins followed by 8-OH-DPAT challenge and measured after 30 min by thermometer (reference value: -1.36 to -1.12 degreeC); format: functional, organism-based; conditions: time 75.0 min
[17] = test system: Mus musculus; experiment: Effect on 8-OH-DPAT-induced hypothermia in Swiss albino mouse assessed as change in rectal body temperature at 10 mg/kg, ip pretreated with compound for 45 mins followed by 8-OH-DPAT challenge and measured after 45 min by thermometer (reference value: -1.04 to -0.78 degreeC); format: functional, organism-based; conditions: time 90.0 min
[18] = test system: Mus musculus; experiment: Effect on 8-OH-DPAT-induced hypothermia in Swiss albino mouse assessed as change in rectal body temperature at 20 mg/kg, ip pretreated with compound for 45 mins followed by 8-OH-DPAT challenge and measured after 45 min by thermometer (reference value: -1.04 to -0.78 degreeC); format: functional, organism-based; conditions: time 90.0 min
[19] = test system: Mus musculus; experiment: Effect on 8-OH-DPAT-induced hypothermia in Swiss albino mouse assessed as change in rectal body temperature at 10 mg/kg, ip pretreated with compound for 45 mins followed by 8-OH-DPAT challenge and measured after 60 min by thermometer (reference value: -0.66 to -0.5 degreeC); format: functional, organism-based; conditions: time 105.0 min
[20] = test system: Mus musculus; experiment: Effect on 8-OH-DPAT-induced hypothermia in Swiss albino mouse assessed as change in rectal body temperature at 20 mg/kg, ip pretreated with compound for 45 mins followed by 8-OH-DPAT challenge and measured after 60 min by thermometer (reference value: -0.66 to -0.5 degreeC); format: functional, organism-based; conditions: time 105.0 min
[21] = Effect on 8-OH-DPAT-induced lower lip retraction in Wistar rat at 10 mg/kg, ip pretreated with compound for 45 mins followed by 8-OH-DPAT challenge and measured after 15 mins (reference value: 2.7 to 2.8); format: functional; conditions: time 60 min, 1 h
[22] = Effect on 8-OH-DPAT-induced lower lip retraction in Wistar rat at 20 mg/kg, ip pretreated with compound for 45 mins followed by 8-OH-DPAT challenge and measured after 15 mins (reference value: 2.7 to 2.8); format: functional; conditions: time 60 min, 1 h
[23] = test system: Mus musculus; experiment: Antipsychotic activity Swiss Albino mouse assessed as inhibition of DOI-induced head twitching by measuring number of episodes at 2.5 mg/kg, ip administered 30 mins prior to DOI stimulation (reference value: 19.63 to 19.88); format: functional; conditions: 0.5 h
How it was run: (§2)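 Male Albino Swiss mice (24–28 g) were habituated to sawdust-lined cages 20 min before the first treatment. Compounds were suspended in 1% aqueous Tween 80 and given i.p. 30 min before (±)-DOI, 2.5 mg/kg i.p. in aqueous solution. Head twitches were counted blind over 20 min, n=8 per group, mean ± SEM, one-way ANOVA with Dunnett's test.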

[24] = test system: Mus musculus; experiment: Antipsychotic activity Swiss Albino mouse assessed as inhibition of DOI-induced head twitching by measuring number of episodes at 5 mg/kg, ip administered 30 mins prior to DOI stimulation (reference value: 19.63 to 19.88); format: functional; conditions: 0.5 h; how it was run: as §2
[25] = test system: Mus musculus; experiment: Antipsychotic activity Swiss Albino mouse assessed as inhibition of DOI-induced head twitching by measuring number of episodes at 10 mg/kg, ip administered 30 mins prior to DOI stimulation (reference value: 19.63 to 19.88); format: functional; conditions: 0.5 h; how it was run: as §2
[26] = Half life in pooled human liver microsomes assessed as parent compound remaining at 2.5 uM measured up to 45 mins in presence of NADPH by LC-MS analysis; format: ADME, Microsome
How it was run: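 Compound at 2.5 μM (added from 100 μM stock in 50/50 acetonitrile/water) with 1 mg/mL pooled human liver microsomes and 250 μM NADPH in 0.1 M potassium phosphate pH 7.4 at 37 °C after 5-min preincubation. Sampled at 5, 10, 15, 30, 45 min into ice-cold acetonitrile with atropine internal standard; parent quantified by LC-MS (ESI+, [M+H]+); no-NADPH controls; half-time derived.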

Sequence of D(2) dopamine receptor (P61169 whole entry): as the sequence (P61169 whole entry, looked up) above

Cc1ccc(CN2C3CCC2CC(NC(=O)c2ccc4ccccc4c2)C3)cc1 (stereo unspecified)
Ki [1]: 0.4 nM
Ki [2]: 728 nM
Ki [3]: 854 nM

O=C(NC1CC2CCC(C1)N2Cc1ccc(C(F)(F)F)cc1)c1ccc2ccccc2c1 (stereo unspecified)
Ki [1]: 629 nM
Ki [2]: 2000 nM
Ki [3]: > 10000 nM

O=C(NC1CC2CCC(C1)N2Cc1ccccc1Cl)c1ccc2ccccc2c1 (stereo unspecified)
Ki [1]: 34.8 nM
Ki [2]: 158 nM
Ki [3]: 397 nM
Ratio pKi [4]: 0.86
deltaT [5]: 0 °C
deltaT [6]: -0.36 °C
deltaT [7]: 0.96 °C
deltaT [8]: 0.44 °C
deltaT [9]: 0.84 °C
deltaT [10]: 0.44 °C
deltaT [11]: 1.34 °C
deltaT [12]: 1.39 °C
deltaT [13]: -0.97 °C
deltaT [14]: -2 °C
deltaT [15]: -1.17 °C
deltaT [16]: -2.12 °C
deltaT [17]: -0.62 °C
deltaT [18]: -2.18 °C
deltaT [19]: -0.12 °C
deltaT [20]: -1.53 °C
Activity [21]: 2.5
Activity [22]: 2
Activity [23]: 20
Activity [24]: 14.75
Activity [25]: 10.75
half-life at 2.5 µM [26]: 33 min

COc1ccccc1CN1C2CCC1CC(NC(=O)c1ccc3ccccc3c1)C2 (stereo unspecified)
Ki [1]: 76.9 nM
Ki [2]: 82.5 nM
Ki [3]: 920 nM
Ratio pKi [4]: 0.85
deltaT [5]: 0.23 °C
deltaT [6]: -0.34 °C
deltaT [7]: 0.44 °C
deltaT [8]: 0.01 °C
deltaT [9]: 0.63 °C
deltaT [10]: 0.16 °C
deltaT [11]: 0.26 °C
deltaT [12]: -0.26 °C
deltaT [13]: -1.37 °C
deltaT [14]: -1.47 °C
deltaT [15]: -1.77 °C
deltaT [16]: -1.37 °C
deltaT [17]: -1.45 °C
deltaT [18]: -0.92 °C
deltaT [19]: -1.08 °C
deltaT [20]: -0.65 °C
Activity [21]: 2.5
Activity [22]: 2
Activity [23]: 16.25
Activity [24]: 12.25
Activity [25]: 8.25
half-life at 2.5 µM [26]: 41.3 min

O=C(NC1CC2CCC(C1)N2Cc1ccccc1Br)c1ccc2ccccc2c1 (stereo unspecified)
Ki [1]: 22.8 nM
Ki [2]: 196 nM
Ki [3]: 136 nM

COc1cccc(CN2C3CCC2CC(NC(=O)c2ccc4ccccc4c2)C3)c1 (stereo unspecified)
Ki [1]: 25.7 nM
Ki [2]: 213 nM
Ki [3]: 663 nM
Ratio pKi [4]: 0.81
deltaT [5]: -0.03 °C
deltaT [6]: -0.1 °C
deltaT [7]: 0.03 °C
deltaT [8]: 0.57 °C
deltaT [9]: 0.17 °C
deltaT [10]: 0.81 °C
deltaT [11]: 0.7 °C
deltaT [12]: 1.26 °C
deltaT [13]: -1.52 °C
deltaT [14]: -1.25 °C
deltaT [15]: -1.32 °C
deltaT [16]: -1.65 °C
deltaT [17]: -0.87 °C
deltaT [18]: -1.33 °C
deltaT [19]: -0.6 °C
deltaT [20]: -0.97 °C
Activity [21]: 2.4
Activity [22]: 2.5
Activity [23]: 16.63
Activity [24]: 14.25
Activity [25]: 9.88
half-life at 2.5 µM [26]: 42.9 min

COc1cc(C(=O)NC2CC3CCC(C2)N3Cc2ccccc2)nc2ccccc12 (stereo unspecified)
Ki [1]: > 10000 nM
Ki [2]: 30.5 nM
Ki [3]: 495 nM

O=C(NC1CC2CCC(C1)N2Cc1ccccn1)c1ccc2ccccc2c1 (stereo unspecified)
Ki [1]: 2200 nM
Ki [2]: 315 nM
Ki [3]: 589 nM

O=C(NC1CC2CCC(C1)N2Cc1ccc(Cl)cc1)c1ccc2ccccc2c1 (stereo unspecified)
Ki [1]: 0.4 nM
Ki [2]: 2500 nM
Ki [3]: 397 nM
